# Measurements as given in ChEMBL document CHEMBL1124121, “Occurrence and pharmacological significance of metabolic ortho-hydroxylation of 5- and 8-hydroxy-2-(di-n-propylamino)tetralin” (1988).
# Active and inactive are the calls of the source. The calls are words filed in the database; no cut-off is given here.
# Experiments:
# Rattus norvegicus [1] = species on record: Rattus norvegicus; test: Apparent kinetic constant(Vmax) for the O-Methylation on crude rat liver microsomes at 1 mg of protein; type: functional
# Rattus norvegicus [2] = species on record: Rattus norvegicus; test: Apparent kinetic constant(Km) for the O-Methylation on crude rat liver microsomes.; type: functional, organism-based
# Rattus norvegicus [3] = species on record: Rattus norvegicus; test: Effect on dopamine accumulation in limbic system of rat.; type: functional
# Rattus norvegicus [4] = species on record: Rattus norvegicus; test: Effect on 5-HTP accumulation in striatum of rat; Inactive; type: functional, organism-based
# Rattus norvegicus [5] = species on record: Rattus norvegicus; test: Effect on dopamine accumulation in striatum of rat.; type: functional
# Rattus norvegicus [6] = species on record: Rattus norvegicus; test: Effect on dopamine accumulation in hemispheres of rat; Inactive; type: functional, organism-based
# Rattus norvegicus [7] = species on record: Rattus norvegicus; test: Effect on 5-HTP accumulation in hemispheres of rat; Inactive; type: functional, organism-based
# Rattus norvegicus [8] = species on record: Rattus norvegicus; test: Effect on 5-HTP accumulation in limbic system of rat; Inactive; type: functional, organism-based
# Rattus norvegicus [9] = species on record: Rattus norvegicus; test: Effect on 5-HTP accumulation in limbic system of rat.; type: functional
# Rattus norvegicus [10] = species on record: Rattus norvegicus; test: Effect on dopamine accumulation in limbic system of rat; Inactive; type: functional, organism-based
# Rattus norvegicus [11] = test: Brain Concentration of 7,8-di-OH-DPAT after 15(umol/kg) sc administration with tropolone pretreatment in rat cortex; type: functional, organism-based
# Summary of the method: (§1)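 Male Wistar rats dosed sc in the neck with compound in saline (1 mL/kg), with or without tropolone pretreatment. Killed by decapitation 45 min later; striatum, cerebellum and cortex dissected and frozen at -80 °C. Perchloric acid extracts purified over Sephadex G10 and the formic acid eluate analysed by reversed-phase HPLC with electrochemical detection. Mean ± SEM, n = 4.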
# Rattus norvegicus [12] = species on record: Rattus norvegicus; test: Effect on 5-HTP accumulation in striatum of rat.; type: functional
# Rattus norvegicus [13] = test: Brain Concentration of 7,8-di-OH-DPAT after 15(umol/kg) sc administration with tropolone pretreatment in rat striatum; type: functional, organism-based; summary of the method: as §1
# Rattus norvegicus [14] = test: Brain Concentration of 7,8-di-OH-DPAT after 15(umol/kg) sc administration without tropolone pretreatment in rat striatum; type: functional, organism-based; summary of the method: as §1
# Rattus norvegicus [15] = test: Brain Concentration at 15(umol/kg, sc) without tropolone pretreatment in rat striatum; type: functional, organism-based; summary of the method: as §1
# Rattus norvegicus [16] = test: Brain Concentration at 15(umol/kg, sc) with tropolone pretreatment in rat cortex; type: functional, organism-based; summary of the method: as §1
# Rattus norvegicus [17] = test: Brain Concentration of 7,8-di-OH-DPAT after 15(umol/kg) sc administration without tropolone pretreatment in rat cortex; type: functional, organism-based; summary of the method: as §1
# Rattus norvegicus [18] = test: Brain Concentration at 15(umol/kg, sc) with tropolone pretreatment in rat striatum; type: functional, organism-based; summary of the method: as §1
# Rattus norvegicus [19] = test: Brain Concentration at 15(umol/kg, sc) without tropolone pretreatment in rat cerebellum; type: functional, organism-based; summary of the method: as §1
# Rattus norvegicus [20] = test: Brain Concentration at 15(umol/kg, sc) without tropolone pretreatment in rat cortex; type: functional, organism-based; summary of the method: as §1
# Rattus norvegicus [21] = test: Brain Concentration at 15(umol/kg, sc) with tropolone pretreatment in rat cerebellum; type: functional, organism-based; summary of the method: as §1
# Rattus norvegicus [22] = species on record: Rattus norvegicus; test: Effect on dopamine accumulation in striatum of rat; Inactive; type: functional, organism-based
# Rattus norvegicus [23] = test: Brain Concentration of 7,8-di-OH-DPAT after 15(umol/kg) sc administration without tropolone pretreatment in rat cerebellum; type: functional, organism-based; summary of the method: as §1
# Rattus norvegicus [24] = test: Brain Concentration of 7,8-di-OH-DPAT after 15(umol/kg) sc administration with tropolone pretreatment in rat cerebellum; type: functional, organism-based; summary of the method: as §1
# Rattus norvegicus [25] = species on record: Rattus norvegicus; test: Effect on 5-HTP accumulation in hemispheres of rat.; type: functional
# Rattus norvegicus [26] = test: post-synaptic effect was assayed by the increase in locomotor activity (reserpine pretreatment), at 12.5 umol/kg; type: functional
# Summary of the method: (§2)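 Male Sprague-Dawley rats pretreated sc in the neck with reserpine (5 mg/kg), then given the compound sc in the neck (n = 4). Placed singly in motility meters immediately after dosing; locomotor counts accumulated over 0–30 min. Student's t test.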
# [27] = Ratio of Km to that Vmax in crude rat liver microsomes was determined; conditions: Microsome
# Rattus norvegicus [28] = test: post-synaptic effect was assayed by the increase in locomotor activity (reserpine pretreatment), at 3.15 umol/kg; type: functional; summary of the method: as §2
# Rattus norvegicus [29] = species on record: Rattus norvegicus; test: Effect on dopamine accumulation in hemispheres of rat.; type: functional
# Rattus norvegicus [30] = test: Brain Concentration at 25 (umol/kg, sc) with tropolone pretreatment in rat cortex; type: functional, organism-based; summary of the method: as §1
# Rattus norvegicus [31] = test: Brain Concentration of 5,6-di-OH-DPAT after 25 (umol/kg) sc administration without tropolone pretreatment in rat striatum; type: functional, organism-based; summary of the method: as §1
# Rattus norvegicus [32] = test: Brain Concentration at 25 (umol/kg, sc) without tropolone pretreatment in rat cortex; type: functional, organism-based; summary of the method: as §1
# Rattus norvegicus [33] = species on record: Rattus norvegicus; test: Apparent kinetic constant(Vmax) for the aromatic hydroxylation on crude rat liver microsomes at 1 mg of protein; type: functional
# Summary of the method: (§3)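 Crude rat liver microsomes (0.5 mg protein/mL) were incubated with substrate at 37 °C for 3 min in 0.1 M Tris, pH 7.4, with 0.1 mM NADPH and MgCl₂. The reaction was stopped with perchloric acid. Catechol products in the supernatant were measured by HPLC with electrochemical detection. Apparent Km and Vmax came from Lineweaver-Burk plots of 3–4 substrate concentrations, each run in triplicate.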
# Rattus norvegicus [34] = species on record: Rattus norvegicus; test: Apparent kinetic constant(Km) for the aromatic hydroxylation on crude rat liver microsomes.; type: functional, organism-based; summary of the method: as §3
# Rattus norvegicus [35] = test: Brain Concentration at 25 (umol/kg, sc) without tropolone pretreatment in rat cerebellum; type: functional, organism-based; summary of the method: as §1
# Rattus norvegicus [36] = test: Brain Concentration of 5,6-di-OH-DPAT after 25 (umol/kg) sc administration without tropolone pretreatment in rat cerebellum; type: functional, organism-based; summary of the method: as §1
# Rattus norvegicus [37] = test: Brain Concentration of 5,6-di-OH-DPAT after 25 (umol/kg) sc administration with tropolone pretreatment in rat striatum; type: functional, organism-based; summary of the method: as §1
# Rattus norvegicus [38] = test: Brain Concentration of 5,6-di-OH-DPAT after 25 (umol/kg) sc administration with tropolone pretreatment in rat cortex; type: functional, organism-based; summary of the method: as §1
# Rattus norvegicus [39] = test: Brain Concentration at 25 (umol/kg, sc) with tropolone pretreatment in rat striatum; type: functional, organism-based; summary of the method: as §1
# Rattus norvegicus [40] = test: Brain Concentration at 25 (umol/kg, sc) without tropolone pretreatment in rat striatum; type: functional, organism-based; summary of the method: as §1
# Rattus norvegicus [41] = test: Brain Concentration at 25 (umol/kg, sc) with tropolone pretreatment in rat cerebellum; type: functional, organism-based; summary of the method: as §1
# Rattus norvegicus [42] = test: Brain Concentration of 5,6-di-OH-DPAT after 25 (umol/kg) sc administration with tropolone pretreatment in rat cerebellum; type: functional, organism-based; summary of the method: as §1
# Rattus norvegicus [43] = test: Brain Concentration of 5,6-di-OH-DPAT after 25 (umol/kg) sc administration without tropolone pretreatment in rat cortex; type: functional, organism-based; summary of the method: as §1
# Rattus norvegicus [44] = test: post-synaptic effect was assayed by the increase in locomotor activity (reserpine pretreatment), at 0.25 umol/kg; type: functional; summary of the method: as §2
SMILES,Vmax (Rattus norvegicus [1]) [pM/min],Km (Rattus norvegicus [2]) [µM],ED50 (Rattus norvegicus [3]) [µmol/kg],ED50 (Rattus norvegicus [4]),ED50 (Rattus norvegicus [5]) [µmol/kg],ED50 (Rattus norvegicus [6]),ED50 (Rattus norvegicus [7]),ED50 (Rattus norvegicus [8]),ED50 (Rattus norvegicus [9]) [µmol/kg],ED50 (Rattus norvegicus [12]) [µmol/kg],ED50 (Rattus norvegicus [25]) [µmol/kg],Ratio [27],further results
CCCN1CCC[C@@H](c2ccc(O)c(O)c2)C1,37000,77,–,–,–,–,–,–,–,–,–,–,–
CCCN(CCC)C1CCc2c(cccc2OC)C1 (configuration not stated),–,–,0.013,inactive,0.018,inactive,inactive,inactive,–,–,–,–,–
CCCN(CCC)C1CCc2cccc(O)c2C1 (configuration not stated) [8-OH-DPAT],–,–,–,–,–,inactive,–,–,0.048,0.045,0.068,–,ED50 (Rattus norvegicus [10]): inactive; Concentration (Rattus norvegicus [11]): 0.7 nM/g; Concentration (Rattus norvegicus [13]): 0.58 nM/g; Concentration (Rattus norvegicus [14]): 0.65 nM/g; Concentration (Rattus norvegicus [15]): 10.3 nM/g; Concentration (Rattus norvegicus [16]): 13.2 nM/g; Concentration (Rattus norvegicus [17]): 0.64 nM/g; Concentration (Rattus norvegicus [18]): 12.3 nM/g; Concentration (Rattus norvegicus [19]): 8.1 nM/g; Concentration (Rattus norvegicus [20]): 10.7 nM/g; Concentration (Rattus norvegicus [21]): 9 nM/g; ED50 (Rattus norvegicus [22]): inactive; Concentration (Rattus norvegicus [23]): 0.5 nM/g; Concentration (Rattus norvegicus [24]): 0.54 nM/g
CCCN(CCC)C1CCc2ccc(O)c(OC)c2C1 (configuration not stated),–,–,0.314,–,0.35,inactive,–,–,1.49,2.06,1.62,–,Motor activity (Rattus norvegicus [26]): <149
CCCN(CCC)C1CCc2cccc(OC)c2C1 (configuration not stated),–,–,–,–,–,–,–,–,0.34,0.29,0.23,–,ED50 (Rattus norvegicus [10]): inactive; ED50 (Rattus norvegicus [22]): inactive
CCCN(CCC)C1CCc2ccc(O)c(O)c2C1 (configuration not stated),280,2400,0.986,–,0.977,–,–,–,1.53,1.39,1.05,117,Motor activity (Rattus norvegicus [28]): <31; ED50 (Rattus norvegicus [29]): 1.75 µmol/kg
CCCN(CCC)[C@@H]1CCc2ccc(O)cc2C1,–,–,0.18,inactive,0.17,inactive,inactive,inactive,–,–,–,–,–
CCCN(CCC)C1CCc2c(O)cccc2C1 (configuration not stated) [5-OH-DPAT],–,–,0.011,inactive,0.009,inactive,inactive,inactive,–,–,–,19600,Concentration (Rattus norvegicus [30]): 12.7 nM/g; Concentration (Rattus norvegicus [31]): 0.2 nM/g; Concentration (Rattus norvegicus [32]): 12.1 nM/g; Vmax (Rattus norvegicus [33]): 1180 pM/min; Km (Rattus norvegicus [34]): 60 µM; Concentration (Rattus norvegicus [35]): 8.5 nM/g; Concentration (Rattus norvegicus [36]): 0.08 nM/g; Concentration (Rattus norvegicus [37]): 0.43 nM/g; Concentration (Rattus norvegicus [38]): 0.37 nM/g; Concentration (Rattus norvegicus [39]): 11.9 nM/g; Concentration (Rattus norvegicus [40]): 10.8 nM/g; Concentration (Rattus norvegicus [41]): 9.4 nM/g; Concentration (Rattus norvegicus [42]): 0.3 nM/g; Concentration (Rattus norvegicus [43]): 0.08 nM/g
CCCN(CCC)C1CCc2c(ccc(O)c2O)C1 (configuration not stated),400,80,0.007,inactive,0.007,inactive,inactive,inactive,–,–,–,5000,Motor activity (Rattus norvegicus [44]): <529
CCCN(CCC)C1CCc2c(ccc(O)c2OC)C1 (configuration not stated),–,–,0.16,inactive,0.125,inactive,inactive,inactive,–,–,–,–,Motor activity (Rattus norvegicus [26]): <204
